Reference: the array DNA melting data of Ke et al. (doi:10.1101/2024.01.08.574731)

Columns and labels:
[1] = melting temperature; fluorescence melt of hairpins on a sequencing array, two-state fit, raised by 9.35 °C to match UV melts; details: sodium 0.088 M
Method in brief: (§1)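 Melting temperature and folding enthalpy were derived from bootstrapped two-state fits. The fitted temperatures were raised by 9.35 °C to agree with UV melts, and four replicates were combined by inverse variance. The underlying data were Cy3 fluorescence images of library hairpins, with annealed Cy3 and quencher oligos, on a sequenced MiSeq flow cell in 50 mM Na-HEPES pH 8.0, 25 mM NaCl, taken in 2.5 °C steps up to 60 °C, normalised to pre-quench Cy3 and to control constructs.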

[2] = folding enthalpy; higher = less favourable; fluorescence melt of hairpins on a sequencing array, two-state fit; details: sodium 0.088 M
Method in brief: as §1

Sequence	Tm [1]	folding enthalpy [2]
GGAAGTCGAAAGACGTCC (((.(((....))).)))	52.2 °C	-23.7 kcal/mol
GGAAGTGGAAACACCTCC (((.(((....))).)))	36.6 °C	-23.5 kcal/mol
GGAAGTGGAAACGCTTTC (.(((.(....).))).)	31.4 °C	-19.6 kcal/mol
GGAATACGAAAGTATCC (((.(((....))))))	42.8 °C	-17.9 kcal/mol
GGAATCGAAAGATTTCC ((((((....))).)))	41.5 °C	-27 kcal/mol
GGAATCGAAAGATTTTCC ((((((....)))..)))	27.8 °C	-17.7 kcal/mol
GGAATCGCGAAAGCGTCC (((..(((....))))))	29.2 °C	-8.44 kcal/mol
GGAATCGGAAACGACTCC (((.(((....))).)))	40.4 °C	-28.9 kcal/mol
GGAATCGGAAACGATTTC (.(((((....))))).)	47.9 °C	-33.3 kcal/mol
GGAATCGGAAACGGTTCC ((((.((....)).))))	52.2 °C	-44.5 kcal/mol
GGAATGGGAAACCACTCC (((.(((....))).)))	33.7 °C	-33.6 kcal/mol
GGAATGGGAAACCATTCC (((((((....)))))))	60.4 °C	-45.1 kcal/mol
GGAATGGGAAACCGTTCC ((((.((....)).))))	50.8 °C	-39.1 kcal/mol
GGAATGGGAAACCGTTTC (.((.((....)).)).)	30.7 °C	-18 kcal/mol
GGAATTGCGAAAGCATCC (((..(((....))))))	30.3 °C	-9.07 kcal/mol
GGAATTGGAAACAACTCC (((.(((....))).)))	30.3 °C	-22.2 kcal/mol
GGAATTGGAAACAATCCC ((.((((....)))).))	35.6 °C	-20.1 kcal/mol
GGACAAGCGAAAGCTTCC (((..(((....))))))	29.2 °C	-12.3 kcal/mol
GGACAAGGAAACTCGTCC ((((.((....)).))))	39.2 °C	-29.2 kcal/mol

Sequence	Tm [1]	folding enthalpy [2]
GGACAATCGAAAGATTCC (((..(((....))))))	27.5 °C	-8.86 kcal/mol
GGACACACGAAAGTGTCC (((..(((....))))))	57.9 °C	-30.7 kcal/mol
GGACACCGAAAGGTATCC (((.(((....))).)))	47.5 °C	-30.4 kcal/mol
GGACACGAAAGTGATCC ((((((....))).)))	48.5 °C	-21.7 kcal/mol
GGACACGAAAGTGCTTCC ((((((....)))..)))	40.4 °C	-20.4 kcal/mol
GGACACGAAAGTGGTCC ((((((....))).)))	57 °C	-21.6 kcal/mol
GGACACGCGAAAGCGTCC (((..(((....))))))	42.1 °C	-9.09 kcal/mol
GGACACTCGAAAGAGTCC (((..(((....))))))	39 °C	-15.9 kcal/mol
GGACAGCGAAAGCTATCC (((.(((....))).)))	45 °C	-24.7 kcal/mol
GGACAGCGAAAGCTTCC (((.(((....))))))	43.5 °C	-20.9 kcal/mol
GGACAGGGAAACCTGTCC (((((((....)))))))	68.3 °C	-37.4 kcal/mol
GGACAGTCGAAAGACTCC (((..(((....))))))	31 °C	-12.8 kcal/mol
GGACATCCGAAAGGATCC (((..(((....))))))	29.3 °C	-12.6 kcal/mol
GGACATCGAAAGATCTCC (((.(((....))).)))	32.6 °C	-21.8 kcal/mol
GGACATCGAAAGATTCC (((.(((....))))))	38.6 °C	-26.4 kcal/mol
GGACATCGAAAGATTTCC (((.(((....))).)))	39.6 °C	-32 kcal/mol
GGACATGGAAACATATCC (((.(((....))).)))	30.5 °C	-21.6 kcal/mol
GGACATGGAAACGTGTTC (.(((.(....).))).)	35 °C	-23.8 kcal/mol
